An excerpt weighted towards active compounds, which were near 1.9% of everything screened.
RAD52 inh: inhibitors of human RAD52 DNA annealing | recombinant RAD52 DNA annealing, FRET fluorescence | inhibition, % at 18.7 µM | P43351 | AID 651710 | 0.46% of 360,000 active;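 active = every replicate showing at least 50% inhibition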
PglD inh: blocks C. jejuni PglD acetyltransferase activity; inhibition, % at 12.5 µM; purified PglD enzyme, DTNB colorimetric CoA detection; 0.098% of 360,000 active; in the data active = inhibition above about 16%, passing the limit was not always enough
rRNA inh HTS: inhibitors of bacterial rRNA selective over humanized ribosomes; E. coli WT GFP vs humanized-ribosome RFP mutants, fluorescence, 24 h; active compounds read low; DMSO median 0, no signal -100; GFP signal change (wild-type ribosome), % (no concentration beside the values); 1.6% of 350,000 active; AID 720706;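 active = significant combined selectivity score with lowered wild-type GFP, culture density cut under 30%, mutant RFP and density less affected; inactive = any of these conditions unmet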
Cneo AK release: causes C. neoformans cell lysis | 0.2% of 360,000 active | adenylate kinase release luminescence, 4 h; normalised: neutral wells 0, clomiphene wells 100 | lysis activity, % at 15 µM;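 active = mean lysis activity across replicates of at least 80%, whatever share of replicates individually reach that level; inactive = mean lysis activity below 80%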
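Material – log-phase Cryptococcus neoformans yeast cells · Input – 5 × 10^6 yeast cells/mL · Medium – fresh YPD growth medium · Doses – single compound concentration per well · Timing – static 4 h at 37 °C with compound, 1 h detection · Detection – adenylate kinase release luminescence · Read-out – signal increase indicating cell lysis · Control set – Clomiphene as positive lysis control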
RAD54 inh: blocks human RAD54 Holliday junction branch migration. Q92698. FAM/BHQ fluorescence. inhibition, % at 10.4 µM. 0.14% of 360,000 active. AID 602329;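 active = mean normalized replicate activity at least 40 and at least half of replicates scoring 40 or more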;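 also: 0% = median of neutral control wells and 100% = median of positive control wells; inhibitors cause a drop in the FAM fluorescence signal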
Target sequence (Q92698 whole entry, looked up): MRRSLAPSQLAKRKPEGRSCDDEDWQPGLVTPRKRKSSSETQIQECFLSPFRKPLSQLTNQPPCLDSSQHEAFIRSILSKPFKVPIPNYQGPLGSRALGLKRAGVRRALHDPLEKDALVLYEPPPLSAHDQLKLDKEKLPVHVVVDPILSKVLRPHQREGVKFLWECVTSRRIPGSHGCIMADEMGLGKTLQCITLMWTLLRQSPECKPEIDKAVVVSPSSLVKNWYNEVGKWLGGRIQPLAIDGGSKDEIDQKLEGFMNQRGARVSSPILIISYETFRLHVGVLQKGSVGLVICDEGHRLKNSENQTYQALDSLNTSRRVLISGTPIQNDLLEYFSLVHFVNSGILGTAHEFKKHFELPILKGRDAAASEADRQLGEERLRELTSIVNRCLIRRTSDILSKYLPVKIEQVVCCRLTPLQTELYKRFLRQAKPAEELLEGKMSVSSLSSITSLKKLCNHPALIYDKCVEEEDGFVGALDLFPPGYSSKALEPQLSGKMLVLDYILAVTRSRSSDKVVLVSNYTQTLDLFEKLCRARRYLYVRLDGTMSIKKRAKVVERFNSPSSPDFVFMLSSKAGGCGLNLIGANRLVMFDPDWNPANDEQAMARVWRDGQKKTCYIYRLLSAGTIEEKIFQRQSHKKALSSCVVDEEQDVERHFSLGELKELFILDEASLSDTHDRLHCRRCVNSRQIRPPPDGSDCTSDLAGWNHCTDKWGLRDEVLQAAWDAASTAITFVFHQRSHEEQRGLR
* = called active by the depositor.

`COc1ccc2c3c([nH]c2c1)[C@H](CO)N(Cc1ccccc1Cl)CC31CCN(C(C)=O)CC1` gave rRNA inh HTS 6.
CC(=O)O[C@H]1C[C@@H]2CC[C@@H]3[C@H](CC[C@@]4(C)[C@H]3C[C@H]([N+]3(C)CCCCC3)[C@@H]4OC(C)=O)[C@@]2(C)C[C@@H]1[N+]1(C)CCCCC1 was read as RAD52 inh 48, PglD inh 1, Cneo AK release 1 and RAD54 inh -12.
For CC(C)NC(=O)Nc1ccc2c(c1)CC(=O)N([C@H](C)CO)C[C@@H](C)[C@H](CN(C)Cc1ccc3c(c1)OCO3)O2 the results were RAD52 inh -1, PglD inh 1, rRNA inh HTS -3, Cneo AK release 100* and RAD54 inh 0.
Screening CC1(C(=O)NS(=O)(=O)c2ccc3c(c2)CCO3)CCN1C(=O)c1ccccc1CCc1ccccc1 (configuration not stated) returned RAD52 inh -14, PglD inh 2, rRNA inh HTS -20*, Cneo AK release 0 and RAD54 inh 4.
CN(C)CC#Cc1ccc([C@@H]2[C@@H](CO)N3CCCCN(C(=O)Nc4ccccc4F)C[C@@H]23)cc1 was read as RAD52 inh 54*, PglD inh -4, rRNA inh HTS -2, Cneo AK release 1 and RAD54 inh -13.
For COc1cccc(S(=O)(=O)N[C@@H]2C=C[C@@H](CC(=O)NCc3ccccc3)O[C@@H]2CO)c1 the results were RAD52 inh 4, PglD inh -1, rRNA inh HTS 3, Cneo AK release -1 and RAD54 inh -5.
CC(C)NC(=O)N1CCCN(c2nc3ccc(Cl)cc3s2)CC1 was read as RAD52 inh 17, PglD inh -2, rRNA inh HTS -24*, Cneo AK release 0 and RAD54 inh 2.
Screening C[C@@H]1CN([C@@H](C)CO)C(=O)c2cccc(NC(=O)Nc3cccc4ccccc34)c2O[C@H]1CN(C)C(=O)Nc1cccc2ccccc12 returned RAD52 inh -9, PglD inh -2, rRNA inh HTS 0, Cneo AK release 4 and RAD54 inh 8.
`O=C(C[C@H]1CC[C@H]2[C@@H](COC[C@H](O)CN2Cc2cc(F)cc(F)c2)O1)Nc1nccs1` gave PglD inh 4, rRNA inh HTS -3, Cneo AK release 96* and RAD54 inh 7.
CCn1c(-c2cc(-c3ccccc3)sc2N)n[nH]c1=S was read as RAD52 inh 1, PglD inh 0, rRNA inh HTS -30, Cneo AK release 4 and RAD54 inh 5.
S=C(NCc1ccco1)Nc1ccc(Br)cc1Cl was read as RAD52 inh -29 and rRNA inh HTS -37*.
CC(C)[C@H](N)c1cn([C@@H](CO)C(=O)N2CCNCC2)nn1 was read as RAD52 inh -16, PglD inh 2, rRNA inh HTS 6, Cneo AK release 1 and RAD54 inh 0.
`COc1ccc2c(c1OC)C(=O)OC2Nc1ccccn1` (configuration not stated) gave PglD inh 3, Cneo AK release 1 and RAD54 inh 1.
For Cc1ccc(S(=O)(=O)Nc2ccc3c(c2)C(=O)N([C@@H](C)CO)C[C@H](C)[C@H](CN(C)C)OCCCC[C@@H](C)O3)cc1 the results were rRNA inh HTS 2.
C[C@@H]1CN([C@H](C)CO)C(=O)c2cccc(NC(=O)c3cnccn3)c2O[C@@H]1CN(C)S(=O)(=O)c1ccccc1 was read as rRNA inh HTS -2.

Bioassay records deposited in PubChem by Broad Institute.
